Experimental findings from ChEMBL document CHEMBL2401668, “Evaluation of thiazole containing biaryl analogs as diacylglycerol acyltransferase 1 (DGAT1) inhibitors” (Eur J Med Chem, 2013) are described below.

Each structure is given as a SMILES string. In brackets after ≈: the same amount, converted by molar mass.

The test system of one data set is Mus musculus. As to the kind of experiment: Antihyperlipidemic activity in Swiss mouse assessed as reduction in plasma triglyceride level at 3 mg/kg, po after 1 to 4 hrs by acute fat tolerance test relative to control. In kind it is functional. Further details: scale not given: the % may be the effect or the level left. A digest of the protocol:
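Fasted Swiss mice (4–5 weeks, 25–30 g) were given 3 mg/kg by oral gavage as a suspension in 0.5% CMC with Tween 80, or vehicle (0.5% CMC). An olive oil bolus (10 ml/kg) followed 1 h later. Plasma was taken at 1, 2, 3 and 4 h and triglycerides were measured with a kit. The triglyceride AUC0–4 h was expressed as percent reduction, with the vehicle group taken as 100%.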

Data set [1] can be described thus: Cmax in Swiss mouse at 10 mg/kg, po by ESI-LC/MS/MS method. Also noted: dose 10 mg/kg, route oral. In kind it is ADME, organism-based. To be noted: in vivo. The method in brief: (§1)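 Oral dose of 10 mg/kg, given as a 1 mg/ml suspension in 0.5% CMC with Tween 80 to weighed Swiss mice (n = 4). Blood was drawn at 0.08–24 h, and plasma was kept on ice, centrifuged at 4 °C and stored at −80 °C. Levels were measured by ESI-LC/MS/MS. Parameters came from non-compartmental analysis: Cmax and Tmax read from the profile, AUC0–t by linear trapezoidal rule, AUCinf extrapolated, and T1/2 = 0.693/λz.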

Data set [2] is described as follows: Tmax in Swiss mouse at 10 mg/kg, po by ESI-LC/MS/MS method. In kind it is ADME, organism-based. Further details: dose 10 mg/kg, route oral. As to conditions: in vivo. A digest of the protocol:
as §1

Data set [3] in a line: AUC (infinity) in Swiss mouse at 10 mg/kg, po by ESI-LC/MS/MS method. Also noted: time infinity, dose 10 mg/kg, route oral. To be noted: plasma. In kind it is ADME, organism-based. A digest of the protocol:
as §1

A short description of data set [4]: AUC (0 to t) in Swiss mouse at 10 mg/kg, po by ESI-LC/MS/MS method. Type of data set: ADME, organism-based. Also noted: dose 10 mg/kg, route oral. As to conditions: plasma. The method in brief: as §1
Data set [5] in a line: Solubility of the compound at pH 7.4. As to conditions: buffer. In kind it is physicochemical.
Data set [6] in a line: Half life in Swiss mouse at 10 mg/kg, po by ESI-LC/MS/MS method. To be noted: in vivo. Type of data set: ADME, organism-based. Also noted: dose 10 mg/kg, route oral. A digest of the protocol: as §1

Take `CC(C)[C@H](NC(=O)c1ccc(-c2ccc(Nc3nc4ccc(F)cc4s3)cc2)cc1)C(=O)O`: the Activity with Mus musculus came to 90%. Further, in data set [1], the highest level (Cmax) was 5.3 µM. For the same molecule, the Tmax (commonly the time at which the peak concentration occurs) in data set [2] turned out to be 15 min. In addition, the area under the curve AUC(0-inf) (in general, total exposure, with the tail of the curve extrapolated) in data set [3] worked out at 5350 ng·h/mL. Moreover, in data set [4], the AUC(0-t) (commonly the area under the concentration-time curve up to a stated or last time point) came out at 5340 ng·h/mL. The concentration in solution in data set [5] (solubility) was 10 µg/mL (≈ 21.6 µM). The half-life (in general, the time needed for the level to fall by half in the phase considered) in data set [6] is 37.2 min.

Consider `CC(C)[C@H](NC(=O)c1ncc(-c2ccc(NC(=O)Nc3ccccc3Cl)cc2)s1)C(=O)O`, for which, in the data set with Mus musculus, the Activity worked out at 82%. Moreover, the Cmax (in general, the highest concentration seen after dosing) in data set [1] is 1.9 µM. Moreover, the Tmax in data set [2] turned out to be 9.6 min. Further, the AUC(0-inf) in data set [3] amounted to 672 ng·h/mL. Also, the AUC(0-t) in data set [4] was 623 ng·h/mL. The molecule also showed a half-life in data set [6] of 29.4 min.

With `CC(C)[C@H](NC(=O)c1ncc(-c2ccc(NC(=O)c3ccc(C(C)(C)C)cc3)cc2)s1)C(=O)O`, the Activity in the data set on Mus musculus is on record as 87%. This molecule also returned a Cmax in data set [1] of 11.3 µM. For the same molecule, in data set [2], the Tmax was 10.2 min. In data set [3], this molecule registered an AUC(0-inf) of 7070 ng·h/mL. Also, the AUC(0-t) in data set [4] was determined as 7060 ng·h/mL. In data set [6], this molecule showed a half-life of 49.8 min.
